This is an account of results in ChEMBL document CHEMBL4368873, “Novel O-methyl goniofufurone and 7-epi-goniofufurone derivatives: synthesis, in vitro cytotoxicity and SAR analysis” (Medchemcomm, 2018).

Broadly, the IC50 is the concentration that gives 50% inhibition.

The subject of test [1] is Jurkat. In words: Cytotoxicity against human Jurkat cells assessed as inhibition of cell growth after 72 hrs by MTT assay. The format is functional, cell-based. The procedure, abridged: (§1)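 Exponentially growing cells were exposed 72 h to compounds diluted from a 10 mM DMSO stock into serum-free medium. Growth was read by colorimetric MTT. Leukaemia/lymphoma lines (K562, HL-60, Jurkat, Raji) were grown in RPMI 1640; MCF-7, MDA-MB 231, HeLa, A549 and normal MRC-5 fibroblasts in DMEM; 37 °C, 5% CO2.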

The subject of test [2] is K562. In words: Induction of apoptosis in human K562 cells assessed as necrotic cells at IC50 after 72 hrs by Annexin V-FITC/propidium iodide staining based flow cytometry relative to control. The format is functional. The procedure, abridged:
(§2)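 K562 cells seeded at 5 × 10⁵ per well, treated 72 h at each compound's IC₅₀ level. Viability was checked by trypan blue exclusion. Viable cells were double-stained with Annexin V-FITC and propidium iodide and analysed by flow cytometry. Results are given as specific apoptosis or specific necrosis (%) relative to untreated cells.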
(Flow cytometry measures light scatter and fluorescence of single cells or particles in a stream.)

Test [3] has as its system K562. Description: Cell cycle arrest in human K562 cells assessed as increase in accumulation at sub-G1 phase at IC50 after 72 hrs by propidium iodide staining based flow cytometry relative to control. The format is functional.
Test [4] deals with MCF7. Description: Cytotoxicity against human MCF7 cells assessed as inhibition of cell growth after 72 hrs by MTT assay. The conditions noted are these: MCF7, 72 h. The format is functional, cell-based. In short, it runs like this: as §1
In general terms: Tetrazolium assays rely on reduction of a dye to a coloured formazan, in cell work by metabolically active cells.

Test [5] deals with K562. Description: Cell cycle arrest in human K562 cells assessed as accumulation at G0/G1 phase at IC50 after 72 hrs by propidium iodide staining based flow cytometry (reference value: 47.51%). The format is functional.
In test [6] the test system is K562. Description: Cell cycle arrest in human K562 cells assessed as accumulation at G2/M phase at IC50 after 72 hrs by propidium iodide staining based flow cytometry (reference value: 24.13%). The format is functional.
Test [7] deals with Raji. Description: Cytotoxicity against human Raji cells assessed as inhibition of cell growth after 72 hrs by MTT assay. The format is functional, cell-based.
Test [8] concerns K562. Description: Up regulation of Bcl-2 expression in human K562 cells at IC50 measured after 72 hrs by Western blot analysis. The format is functional, cell-based. Background: A western blot detects proteins with antibodies after separation by electrophoresis.
Test [9] deals with K562. In words: Induction of apoptosis in human K562 cells assessed as apoptotic cells at IC50 after 72 hrs by Annexin V-FITC/propidium iodide staining based flow cytometry relative to control. The format is functional. The procedure, abridged: as §2
For test [10], the system named is K562. In words: Up regulation of Caspase-3 precursor expression in human K562 cells at IC50 measured after 72 hrs by Western blot analysis. The format is functional, cell-based.
In test [11] the test system is HeLa. Description: Cytotoxicity against human HeLa cells assessed as inhibition of cell growth after 72 hrs by MTT assay. The format is functional, cell-based.
For test [12], the system named is MDA-MB-231. In words: Cytotoxicity against human MDA-MB-231 cells assessed as inhibition of cell growth after 72 hrs by MTT assay. The conditions noted are these: MDA-MB-231, 72 h. The format is functional, cell-based.
For test [13], the system named is K562. In words: Up regulation of active Caspase-3 expression in human K562 cells at IC50 measured after 72 hrs by Western blot analysis. The format is functional, cell-based.
Test [14] deals with K562. In words: Up regulation of cleaved PARP expression in human K562 cells at IC50 measured after 72 hrs by Western blot analysis. The format is functional, cell-based.
In test [15] the test system is K562. Description: Up regulation of Bax expression in human K562 cells at IC50 measured after 72 hrs by Western blot analysis. The format is functional, cell-based.
Test [16] relates to K562. In words: Cytotoxicity against human K562 cells assessed as inhibition of cell growth after 72 hrs by MTT assay. The format is functional, cell-based. The conditions noted are these: K562, 72 h.
Test [17] deals with K562. Description: Cell cycle arrest in human K562 cells assessed as accumulation at S phase at IC50 after 72 hrs by propidium iodide staining based flow cytometry (reference value: 26.52%). The format is functional.
In test [18] the test system is HL-60. Description: Cytotoxicity against human HL60 cells assessed as inhibition of cell growth after 72 hrs by MTT assay. The conditions noted are these: HL-60, 72 h. The format is functional, cell-based. The procedure, abridged: as §1
Test [19] deals with A549. Description: Cytotoxicity against human A549 cells assessed as inhibition of cell growth after 72 hrs by MTT assay. Conditions: A549, 72 h. The format is functional, cell-based.
The test system of test [20] is MRC5. In words: Cytotoxicity against human MRC5 cells assessed as inhibition of cell growth after 72 hrs by MTT assay. The format is cell-based. The conditions noted are these: MRC5, 72 h.
For test [21], the system named is K562. Description: Cell cycle arrest in human K562 cells assessed as accumulation at sub-G1 phase at IC50 after 72 hrs by propidium iodide staining based flow cytometry (reference value: 1.84%). The format is functional.
Test [22] deals with A549. In words: Potency index, ratio of doxorubicin IC50 to test compound IC50 for human A549 cells. The format is functional.
Test [23] deals with K562. In words: Down regulation of Bcl-2 expression in human K562 cells at IC50 measured after 72 hrs by Western blot analysis. The format is functional, cell-based.
Test [24] concerns K562. In words: Down regulation of Bax expression in human K562 cells at IC50 measured after 72 hrs by Western blot analysis. The format is functional, cell-based.

The structures appear in SMILES notation. Active and inactive are the calls of the source. The calls are words filed in the database; no cut-off is given here.

On to `CO[C@@H]1[C@H]2OC(=O)C[C@H]2O[C@@H]1C(O)(c1ccccc1)c1ccccc1`, for which the IC50 was determined as 9.79 µM in test [1]; 11.4 µM in [4]; 18.9 µM in test [7]; 12.6 µM in test [11]; 51 µM in test [12]; 28.7 µM in [16]. Also, the IC50 is 2.36 µM in test [18], 15.1 µM in [19] and greater than 100 µM in [20]. Also, the Activity in [2] is 8.73%; in test [5] it was 43.35%; in test [6], 28.75%; in test [9], 33.41%; in [17], 17.77%; in test [21], 10.13%. In [3], the “fold change (FC)” value came out at 5.5. Moreover, the result in test [8], in [10], in test [13], in test [14] and in test [15] was Active.
`CO[C@@H]1[C@H]2OC(=O)C[C@H]2O[C@@H]1C(=O)c1ccccc1`: the IC50 came out at 8.97 µM in test [1]; 3.44 µM in test [4]; 25.6 µM in [7]; 6.39 µM in test [11]; 41 µM in test [12]; 22.5 µM in test [16]. The values for the IC50 in test [18], in test [19] and in test [20] were 11.2 µM, 2.58 µM and greater than 100 µM, respectively. The Activity is given as -0.59% in [2]; 45.46% in test [5]; 29.53% in test [6]; 2.1% in [9]; 23.68% in test [17]; 1.33% in test [21]. In addition, the result in test [8], in test [10], in [14] and in test [15] was Active. Moreover, in test [22], the “Ratio IC50” value is 2.
For `CO[C@@H]1[C@H]2OC(=O)C[C@H]2O[C@@H]1[C@@H](OC)c1ccccc1`, the IC50 was 1.69 µM in [1]; greater than 100 µM in test [4]; 10.5 µM in test [7]; 89.3 µM in test [11]; 2.65 µM in test [12]; 9.24 µM in [16]. Besides, the half-inhibitory concentration (IC50) in test [18] stood at 4.36 µM; in [19], 25.1 µM; in [20], 87.6 µM. In addition, the Activity in test [2] is on record as -0.44%; in test [5], 48.59%; in test [6], 26.35%; in test [9], 1.7%; in [17], 22.66%; in [21] it was 2.4%. Moreover, the result in [8], in test [10], in test [14] and in test [15] was Active.
Regarding `CO[C@@H]1[C@H]2OC(=O)C[C@H]2O[C@@H]1[C@@H](O)c1ccccc1`, the IC50 in [1] amounted to 15.5 µM; in test [4] it was 12.7 µM; in test [7], 12.2 µM; in test [11], 11 µM; in test [12] it was 35.2 µM; in [16], 8.45 µM. Moreover, the IC50 in test [18] is 18.9 µM; in [19] it was 38.2 µM; in test [20], greater than 100 µM. For the same compound, the Activity stood at 2.57% in test [2]; 35.04% in test [5]; 21.21% in [6]; 55.48% in test [9]; 15.08% in test [17]; 28.67% in test [21]. The “fold change (FC)” value in [3] is 15.5. In addition, the result in test [23], in test [14] and in [24] was Active.
On to `CO[C@@H]1[C@H]2OC(=O)C[C@H]2O[C@@H]1[C@H](O)c1ccccc1`, for which the concentration for half-maximal inhibition (IC50) was found to be 24.9 µM in test [1]; 4.04 µM in test [4]; 8.69 µM in test [7]; 8.63 µM in test [11]; 28.6 µM in test [12]; 5.36 µM in test [16]. Also, the IC50 is 25 µM in [18], 23.6 µM in test [19] and greater than 100 µM in test [20]. The Activity in test [2] is -0.54%; in test [5], 47.34%; in test [6] it was 24.32%; in test [9], 2.69%; in test [17] it was 26.52%; in test [21], 1.82%. In addition, the outcome in test [23], in test [14] and in [15] was Active.
`CO[C@@H](c1ccccc1)[C@H]1O[C@@H]2CC(=O)O[C@@H]2[C@H]1O`: the IC50 is 12.6 µM in test [1]; greater than 100 µM in test [4]; 21.1 µM in test [7]; 8.46 µM in test [11]; 0.13 µM in test [12]; 11.5 µM in [16]. Moreover, the IC50 is 1.63 µM in [18], 5.31 µM in test [19] and greater than 100 µM in test [20]. The Activity is recorded as 0.55% in [2]; 53.39% in [5]; 20.9% in [6]; 11.17% in [9]; 19.68% in test [17]; 6.03% in test [21]. The “fold change (FC)” value in test [3] is on record as 3. The result in test [23], in test [14] and in test [24] was Active.
For the compound `CO[C@@H]1[C@H]2OC(=O)C[C@H]2O[C@@H]1[C@H](OC)c1ccccc1`, the IC50 in test [1] was 2.36 µM; in test [4], greater than 100 µM; in test [7], 12.4 µM; in test [11], 56.4 µM; in test [12], 1.36 µM; in test [16], 14.7 µM. In addition, the IC50 in [18] was 2.21 µM; in test [19], 26.3 µM; in test [20], greater than 100 µM. The Activity came to 0.11% in test [2]; 44.86% in test [5]; 28.3% in [6]; 4.32% in [9]; 20.48% in test [17]; 6.36% in [21]. Also, the “fold change (FC)” value in test [3] worked out at 3.5. In addition, the result in test [8], in test [10], in test [13], in [14] and in test [15] was Active.
For `O=C1C[C@H]2O[C@H]([C@H](O)c3ccccc3)[C@H](O)[C@H]2O1`, the Activity is given as -0.31% in [2]; 52.47% in [5]; 24.34% in test [6]; -0.36% in test [9]; 21.03% in test [17]; 2.16% in [21]. Also, the outcome in [8], in [14] and in [15] was Active. The IC50 in [12] is 75.3 µM; in test [18], greater than 100 µM; in test [20] it was greater than 100 µM.
